# b-catenin transl = beta-catenin nuclear translocation modulation; HeLa beta-catenin nuclear translocation, immunofluorescence imaging; nuclear translocation activity, % at 5 µM; 0.3% of 190,000 active; AID 1665;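 active = nuclear translocation activity above 50% at 5 µM, with a well cell count of 50 or more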;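 note: per-cell ratio of nuclear to cytoplasmic median beta-catenin stain intensity; plate controls were DMSO negative control for no effect and GSK-3 inhibitor IX positive control for full effect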
#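 Test system: HeLa cells, endogenous beta-catenin; Compound: single 5 µM dose plus 0.02–20 µM confirmation series; Times: compound exposure 24 h at 37°C; Signal: fluorescence imaging of beta-catenin antibody stain plus DAPI; Read-out: % activation, nuclear-to-cytoplasmic median beta-catenin signal ratio per cell.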
# BaF3 tox = parental Ba/F3 viability inhibition as JAK2V617F counter-screen. CellTiter-Glo ATP luminescence. inhibition, % at 5.6 µM. 1.1% of 220,000 active;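 active = inhibition above a per-campaign cutoff, the mean inhibition of all tested compounds plus 3 SD, cut at about 27% in these data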;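 note: 0% = DMSO wells and 100% = JAK Inhibitor I control wells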
# MT stabilize HCS = microtubule stabilization, imaging screen. HeLa tubulin immunostaining HCS, 24 h; share of cells brighter than vehicle mean+2SD. % tubulin-high responders, % at 10 µM. 0.83% of 200,000 active. AID 2205;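 active = plate Z-score above 3 for both tubulin-high and condensed-nucleus cell shares, with cell loss under 80%, at 10 µM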;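 note: anti alpha tubulin signal scored within the nucleus-defined area of each cell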
# IEC-6 cytotox = IEC-6 cytotoxicity, counter-screen for KLF5 inhibitors | luminescence viability | inhibition, % at 5 µM | 0.78% of 290,000 active; in the data active = inhibition above about 22%;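 note: 0% = plate median of test compound wells and 100% = cytotoxic reference compound wells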
# Ba/F3 V617F tox = lowers viability of Ba/F3 cells expressing EpoR and JAK2V617F. ATP luminescence. 1.1% of 220,000 active. inhibition, % at 5.6 µM;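 active = inhibition above the campaign mean plus 3 SD over all tested compounds, cut at about 24% in these data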;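 note: cytokine-independent growth of Ba/F3 cells driven by EpoR plus mutant JAK2; 0% = DMSO-treated cells and 100% = JAK inhibitor I control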
# APP 5UTR inh = APP translation inhibition; SH-SY5Y APP 5'UTR-luciferase reporter, luminescence; inhibition, % at 2 µM; 0.82% of 190,000 active; AID 1285;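 active = inhibition above a set limit, derived from the sample mean plus 3 SD, cut at about 45% in these data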
# The depositor's hits bear a star; . = no result given. Sampled rows, rich in hits. Any-hit rate of the full collection: about 2.2%.
SMILES,b-catenin transl,BaF3 tox,MT stabilize HCS,IEC-6 cytotox,Ba/F3 V617F tox,APP 5UTR inh
CN1CCN(c2ccc(-c3ccc4ccccc4n3)cc2)CC1,14,11,3,8,14,51*
CCn1c2ccccc2c2cc(NC(=O)CSc3nnc(-c4ccccc4)o3)ccc21,-5,1,16*,9,-3,58*
CCOc1ccc(-n2c(-c3ccccc3)c[n+]3c2CCCCC3)cc1,2,70*,7,22,89*,-12
Cc1ccc(NC(=O)c2cc(N3C(=O)C=CC3=O)ccc2N2CCOCC2)cc1Cl,.,3,4,-5,-1,77*
O=C(/C=C/c1cn(-c2ccccc2)nc1-c1cccnc1)c1ccco1,8,7,12*,4,16,5
O=C(O)c1ccccc1C(=O)Nc1ccc(Oc2cccc3ccccc23)cc1,0,10,5,12,8,59*
CC(C)OCCCNc1ncnc2c1[nH]c1ccccc12,0,52*,4,9,40*,1
Cc1ccc(/C(C#N)=C\c2ccc(N3CCOCC3)o2)cc1,0,36*,1,2,2,8
CC1=CC(C)(C)N(S(=O)(=O)c2ccc(F)cc2)c2ccccc21,0,2,25*,-6,0,18
COc1cc2c(cc1OC)C(c1cc3cccc(C)c3[nH]c1=O)N(C(=O)c1ccco1)CC2 (stereo not given),.,.,.,-2,.,.
Nn1c(Nc2ccccc2)nc2sc3c(c2c1=O)CCC3,-4,-1,5,22*,-4,-34
CCCCOc1ccccc1C1CC(=O)NC2=C1C(=O)CCC2 (stereo not given),109*,83*,48*,84*,82*,88*
CCOC(=O)Cc1nn(Cc2nc(-c3ccc(C#N)cc3)cs2)c(=O)c2ccccc12,-5,3,.,-2,-1,.
CCc1cc(-c2n[nH]c(C)c2-c2nc3ccccc3n2C)c(O)cc1O,21,2,14*,-1,-2,-12
CC(Oc1cc2oc(=O)c3c(c2cc1Cl)CCC3)C(=O)NCCCN1CCCC1=O (stereo not given),.,.,.,3,.,.
C/C(=N/NS(=O)(=O)c1cccc([N+](=O)[O-])c1)c1ccncc1,.,.,.,1,.,.
CC(=O)OCCNc1cc(SC(C)C)c2nonc2c1[N+](=O)[O-],-2,4,2,1,-4,-7
Cc1ccc(S(=O)(=O)N2CCN(C(=O)CSc3nc4ccccc4c(=O)[nH]3)CC2)c(C)c1,0,2,2,-1,2,5
COC(=O)c1sc(NC(=S)NC(=O)c2cccc(Br)c2)nc1C,.,.,.,-22,.,.
COC(=O)c1ccc(COc2ccccc2/C=N/NS(=O)(=O)c2ccccc2)cc1,1,6,23*,6,3,-20
COc1ccc(C2NC(=O)c3ccccc3N2)cc1OC (stereo not given),.,12,2,9,6,4
COC(CNC(=O)c1ccc2c(c1)ncn2-c1ccc(C)cc1C)OC,.,.,.,2,.,.
CCc1cc(Br)ccc1NC(=S)NCCc1ccccc1,.,.,.,-4,.,.
CCCC1=[N+](CC)CCn2c(C)ccc21,-3,64*,1,-4,61*,-17
Cc1nn(-c2ccccc2)c(C)c1/C=N/NC(=O)c1cc(-c2cccc3ccccc23)n[nH]1,0,5,21,7,6,4
SMILES,b-catenin transl,BaF3 tox,MT stabilize HCS,IEC-6 cytotox,Ba/F3 V617F tox,APP 5UTR inh
Cc1ccc(N(Cc2cc3ccc(C)cc3[nH]c2=O)S(=O)(=O)c2ccccc2)cc1,.,.,.,-3,.,.
CC(CNC(=O)c1ccccc1Cl)c1ccccc1 (stereo not given),.,.,.,-6,.,.
O=C(c1ccc(O)c(Cl)c1)N1CCN(S(=O)(=O)c2ccccc2)CC1,.,.,.,0,.,.
Cc1ccc2nc(/C(C#N)=C\c3ccc(N4CCOCC4)o3)[nH]c2c1,10,41*,6,0,-3,-121
Cc1nn(Cc2ccc(Cl)c(Cl)c2)c(C)c1NC(=O)c1cc(-c2ccc3c(c2)OCO3)on1,.,2,6,1,-4,52*
CCc1nc2sc3c(c2c(=O)n1CCO)CCC3,.,.,.,1,.,.
CCCC(c1nnnn1CC1CCCO1)N1CCN(c2cc(Cl)ccc2C)CC1 (stereo not given),1,31*,4,0,-6,-13
Cc1ccc(C(C)C)c(OCC(=O)NC2CCN(C)CC2)c1,.,.,.,-7,.,.
CCS(=O)(=O)c1nc(S(=O)(=O)c2ccc(Cl)cc2)c(N2CCC(C(N)=O)CC2)s1,.,.,.,3,.,.
